Laboratory results published in ChEMBL document CHEMBL1141656, “N-{[(6-substituted-1,3-benzothiazole-2-yl)amino]carbonothioyl}-2/4-substituted benzamides: synthesis and pharmacological evaluation” (Eur J Med Chem, 2008).

Experiments:
Mus musculus [1] = assay: Anticonvulsant activity in ip dosed CF1 albino mouse assessed as minimum effective dose after 0.5 hrs by scPTZ test; type: functional
How it was run: (§1)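 Mice dosed i.p. at 30, 100 and 300 mg/kg in 1% Tween 80 or 0.5% methylcellulose–water, then challenged 0.5 and 4 h later. PTZ in 0.9% NaCl was injected s.c. at the posterior midline. Mice were watched for 30 min. Protection meant no clonic spasm lasting at least 5 s. Value is the minimum dose active in half or more of the mice.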

Mus musculus [2] = assay: Anticonvulsant activity in ip dosed CF1 albino mouse assessed as minimum effective dose after 4 hrs by MES screen test; type: functional
How it was run: (§2)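 Mice given test compounds i.p. at 30, 100 and 300 mg/kg (one to four mice per dose), suspended in 1% Tween 80 or 0.5% methylcellulose–water. Maximal electroshock seizure test, read at 0.5 and 4 h after dosing. Value is the lowest dose protecting half or more of the mice.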

Mus musculus [3] = assay: Anticonvulsant activity in ip dosed CF1 albino mouse assessed as minimum effective dose after 0.5 hrs by MES screen test; type: functional; how it was run: as §2
Rattus norvegicus [4] = assay: Antidepressant activity in Wistar rat assessed as mean average immobility time during 5 mins of test period at 30 mg/kg, po after 30 mins by forced-swimming test; type: functional
Mus musculus [5] = assay: Anticonvulsant activity in ip dosed CF1 albino mouse assessed as minimum effective dose after 4 hrs by scPTZ test; type: functional; how it was run: as §1
Rattus norvegicus [6] = species: Rattus norvegicus; assay: Hepatotoxicity in Sprague-Dawley rat assessed as presence of normal hepatic parenchyma with portal triad and central vein by histopathological study; type: toxicity, organism-based; details: in vivo
How it was run: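 Rats were dosed chronically and sacrificed under light ether anesthesia 24 h after the last dose. Livers were removed, washed in normal saline and embedded in paraffin. Sections 5–6 thick were cut, stained with haematoxylin and eosin, and examined microscopically.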

Mus musculus [7] = species: Mus musculus; assay: Neurotoxicity in CF1 albino mouse after 4 hrs by rotarod test; type: toxicity, organism-based; details: in vivo
Rattus norvegicus [8] = assay: Hepatotoxicity in Sprague-Dawley rat assessed as total protein level per 100 ml of blood at 30 mg/kg, po after 15 days; type: toxicity, organism-based; design: dose 30 mg/kg, route oral; details: in vivo, 360 h
How it was run: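 Rats given 30 mg/kg/day p.o. in methylcellulose for two weeks, then anesthetized with ether. Blood was collected from the liver. SGOT, SGPT, alkaline phosphatase, total protein and albumin were measured by reported methods.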

Mus musculus [9] = species: Mus musculus; assay: Neurotoxicity in CF1 albino mouse after 0.5 hrs by rotarod test; type: toxicity, organism-based; details: in vivo

Compound: O=C(NC(=S)Nc1nc2ccc([N+](=O)[O-])cc2s1)c1ccccc1
- Activity (Mus musculus [1]): 300 mg/kg
- Activity (Mus musculus [2]): 300 mg/kg
- Activity (Mus musculus [3]): 300 mg/kg
- Activity (Rattus norvegicus [4]): 14.8 s
- Activity (Mus musculus [5]): 300 mg/kg
- Activity (Rattus norvegicus [6]): Non-toxic

Compound: O=C(NC(=S)Nc1nc2ccc(Cl)cc2s1)c1ccc(Cl)cc1
- Activity (Mus musculus [1]): 100 mg/kg
- Activity (Mus musculus [2]): 100 mg/kg
- Activity (Mus musculus [3]): 30 mg/kg
- Activity (Mus musculus [7]): Not Active
- Activity (Rattus norvegicus [4]): 20.2 s
- Activity (Rattus norvegicus [8]): 1.9 g
- Activity (Mus musculus [5]): 300 mg/kg
- Activity (Mus musculus [9]): Not Active
- Activity (Rattus norvegicus [6]): Non-toxic

Compound: O=C(NC(=S)Nc1nc2ccc(Cl)cc2s1)c1ccccc1
- Activity (Mus musculus [1]): 100 mg/kg
- Activity (Mus musculus [2]): 300 mg/kg
- Activity (Mus musculus [3]): 300 mg/kg
- Activity (Rattus norvegicus [4]): 29 s
- Activity (Mus musculus [5]): 300 mg/kg
- Activity (Rattus norvegicus [6]): Non-toxic

Compound: COc1ccc2nc(NC(=S)NC(=O)c3ccccc3)sc2c1
- Activity (Mus musculus [1]): 300 mg/kg
- Activity (Mus musculus [2]): 100 mg/kg
- Activity (Mus musculus [3]): 100 mg/kg
- Activity (Rattus norvegicus [4]): 19.8 s
- Activity (Mus musculus [5]): 300 mg/kg
- Activity (Rattus norvegicus [6]): Non-toxic

Compound: COc1ccc(C(=O)NC(=S)Nc2nc3ccc(OC)cc3s2)cc1
- Activity (Mus musculus [1]): 300 mg/kg
- Activity (Mus musculus [2]): 300 mg/kg
- Activity (Mus musculus [3]): 300 mg/kg
- Activity (Rattus norvegicus [4]): 16.8 s
- Activity (Mus musculus [5]): 300 mg/kg
- Activity (Rattus norvegicus [6]): Non-toxic

Compound: Cc1ccc2nc(NC(=S)NC(=O)c3ccc(Cl)cc3)sc2c1
- Activity (Mus musculus [1]): 100 mg/kg
- Activity (Mus musculus [2]): 100 mg/kg
- Activity (Mus musculus [3]): 30 mg/kg
- Activity (Mus musculus [7]): Not Active
- Activity (Rattus norvegicus [4]): 30 s
- Activity (Rattus norvegicus [8]): 1.88 g
- Activity (Mus musculus [5]): 100 mg/kg
- Activity (Mus musculus [9]): Not Active
- Activity (Rattus norvegicus [6]): Non-toxic

Compound: O=C(NC(=S)Nc1nc2ccc(F)cc2s1)c1ccccc1Cl
- Activity (Mus musculus [1]): 100 mg/kg
- Activity (Mus musculus [2]): 100 mg/kg
- Activity (Mus musculus [3]): 30 mg/kg
- Activity (Mus musculus [7]): Not Active
- Activity (Rattus norvegicus [4]): 25 s
- Activity (Rattus norvegicus [8]): 1.83 g
- Activity (Mus musculus [5]): 300 mg/kg
- Activity (Mus musculus [9]): Not Active
- Activity (Rattus norvegicus [6]): Non-toxic

Compound: COc1ccc(C(=O)NC(=S)Nc2nc3ccc([N+](=O)[O-])cc3s2)cc1
- Activity (Rattus norvegicus [4]): 27.8 s
- Activity (Rattus norvegicus [6]): Non-toxic

Compound: O=C(NC(=S)Nc1nc2ccc(F)cc2s1)c1ccc(Cl)cc1
- Activity (Mus musculus [2]): 300 mg/kg
- Activity (Mus musculus [3]): 100 mg/kg
- Activity (Rattus norvegicus [4]): 24.6 s
- Activity (Rattus norvegicus [6]): Non-toxic

Compound: NC(=O)N1c2ccccc2C=Cc2ccccc21 [CARBAMAZEPINE]
- Activity (Mus musculus [1]): 100 mg/kg
- Activity (Mus musculus [2]): 100 mg/kg
- Activity (Mus musculus [3]): 30 mg/kg
- Activity (Mus musculus [7]): Not Active
- Activity (Mus musculus [5]): 100 mg/kg
- Activity (Mus musculus [9]): Not Active
- Activity (Rattus norvegicus [6]): Non-toxic

Compound: O=C(NC(=S)Nc1nc2ccc(Br)cc2s1)c1ccc(Cl)cc1
- Activity (Mus musculus [1]): 300 mg/kg
- Activity (Mus musculus [2]): 100 mg/kg
- Activity (Mus musculus [3]): 100 mg/kg
- Activity (Rattus norvegicus [4]): 38 s
- Activity (Mus musculus [5]): 300 mg/kg
- Activity (Rattus norvegicus [6]): Non-toxic

Compound: COc1ccc(C(=O)NC(=S)Nc2nc3ccc(Cl)cc3s2)cc1
- Activity (Mus musculus [1]): 30 mg/kg
- Activity (Mus musculus [2]): 30 mg/kg
- Activity (Mus musculus [3]): 30 mg/kg
- Activity (Mus musculus [7]): Not Active
- Activity (Rattus norvegicus [4]): 34.2 s
- Activity (Rattus norvegicus [8]): 1.79 g
- Activity (Mus musculus [5]): 100 mg/kg
- Activity (Mus musculus [9]): Not Active
- Activity (Rattus norvegicus [6]): Non-toxic

Compound: O=C(NC(=S)Nc1nc2ccc(Cl)cc2s1)c1ccccc1Cl
- Activity (Mus musculus [1]): 300 mg/kg
- Activity (Mus musculus [2]): 300 mg/kg
- Activity (Mus musculus [3]): 300 mg/kg
- Activity (Rattus norvegicus [4]): 32.6 s
- Activity (Mus musculus [5]): 300 mg/kg
- Activity (Rattus norvegicus [6]): Non-toxic

Compound: O=C1NC(=O)C(c2ccccc2)(c2ccccc2)N1 [PHENYTOIN]
- Activity (Mus musculus [2]): 30 mg/kg
- Activity (Mus musculus [3]): 30 mg/kg
- Activity (Mus musculus [7]): Not Active
- Activity (Mus musculus [9]): Not Active
- Activity (Rattus norvegicus [6]): Non-toxic

Compound: O=C(NC(=S)Nc1nc2ccc(Br)cc2s1)c1ccccc1Cl
- Activity (Mus musculus [1]): 300 mg/kg
- Activity (Mus musculus [2]): 300 mg/kg
- Activity (Mus musculus [3]): 300 mg/kg
- Activity (Rattus norvegicus [4]): 22.6 s
- Activity (Mus musculus [5]): 300 mg/kg
- Activity (Rattus norvegicus [6]): Non-toxic

Compound: Cc1ccc2nc(NC(=S)NC(=O)c3ccccc3Cl)sc2c1
- Activity (Mus musculus [1]): 30 mg/kg
- Activity (Mus musculus [2]): 30 mg/kg
- Activity (Mus musculus [3]): 30 mg/kg
- Activity (Mus musculus [7]): Not Active
- Activity (Rattus norvegicus [4]): 40.4 s
- Activity (Rattus norvegicus [8]): 1.71 g
- Activity (Mus musculus [5]): 30 mg/kg
- Activity (Mus musculus [9]): Not Active
- Activity (Rattus norvegicus [6]): Non-toxic

Compound: COc1ccc2nc(NC(=S)NC(=O)c3ccc(Cl)cc3)sc2c1
- Activity (Mus musculus [1]): 300 mg/kg
- Activity (Mus musculus [2]): 300 mg/kg
- Activity (Mus musculus [3]): 300 mg/kg
- Activity (Rattus norvegicus [4]): 43 s
- Activity (Mus musculus [5]): 300 mg/kg
- Activity (Rattus norvegicus [6]): Non-toxic

Compound: COc1ccc2nc(NC(=S)NC(=O)c3ccccc3Cl)sc2c1
- Activity (Mus musculus [1]): 100 mg/kg
- Activity (Mus musculus [2]): 100 mg/kg
- Activity (Mus musculus [3]): 30 mg/kg
- Activity (Mus musculus [7]): Not Active
- Activity (Rattus norvegicus [4]): 42.6 s
- Activity (Rattus norvegicus [8]): 1.98 g
- Activity (Mus musculus [5]): 100 mg/kg
- Activity (Mus musculus [9]): Not Active
- Activity (Rattus norvegicus [6]): Non-toxic

Compound: COc1ccc(C(=O)NC(=S)Nc2nc3ccc(C)cc3s2)cc1
- Activity (Mus musculus [2]): 300 mg/kg
- Activity (Mus musculus [3]): 300 mg/kg
- Activity (Rattus norvegicus [4]): 10.2 s
- Activity (Rattus norvegicus [6]): Non-toxic

Compound: Cc1ccc2nc(NC(=S)NC(=O)c3ccccc3)sc2c1
- Activity (Mus musculus [1]): 300 mg/kg
- Activity (Mus musculus [2]): 300 mg/kg
- Activity (Mus musculus [3]): 300 mg/kg
- Activity (Rattus norvegicus [4]): 29 s
- Activity (Mus musculus [5]): 300 mg/kg
- Activity (Rattus norvegicus [6]): Non-toxic

Compound: O=C(NC(=S)Nc1nc2ccc(F)cc2s1)c1ccccc1
- Activity (Mus musculus [1]): 30 mg/kg
- Activity (Mus musculus [2]): 30 mg/kg
- Activity (Mus musculus [3]): 30 mg/kg
- Activity (Mus musculus [7]): Not Active
- Activity (Rattus norvegicus [4]): 24 s
- Activity (Rattus norvegicus [8]): 1.8 g
- Activity (Mus musculus [5]): 100 mg/kg
- Activity (Mus musculus [9]): Not Active
- Activity (Rattus norvegicus [6]): Non-toxic

Compound: CNCCC(Oc1ccc(C(F)(F)F)cc1)c1ccccc1 (stereo not drawn) [FLUOXETINE]
- Activity (Mus musculus [2]): 14.2 mg/kg
- Activity (Mus musculus [3]): 29.6 mg/kg

Compound: COc1ccc(C(=O)NC(=S)Nc2nc3ccc(F)cc3s2)cc1
- Activity (Rattus norvegicus [4]): 31.2 s
- Activity (Rattus norvegicus [6]): Non-toxic
